Laboratory results from ChEMBL document CHEMBL1126202, “Dual-action penems and carbapenems” (J Med Chem, 1992).

Columns and labels:
Staphylococcus aureus [1] = assay: Minimum inhibitory concentration to the Penicillin G binding to Staphylococcus aureus ATCC 29213 Penicillin binding protein
Enterobacter cloacae [2] = assay: In vitro antibacterial activity against enterobacter cloacae P99 (constitutive beta-lactamase producer); assay type: functional
Procedure, shortened: (§1)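 MIC was determined by agar dilution on Mueller-Hinton agar. Serial 2-fold aqueous dilutions were diluted 10-fold in agar to give final concentrations of 128 to 0.0156 μg/mL. Plates were inoculated by Steers replicator with overnight broth cultures diluted 100-fold.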

Escherichia coli [3] = assay: In vitro antibacterial activity against Escherichia coli 25922; assay type: functional; procedure, shortened: as §1
Clostridioides difficile = assay: In vitro antibacterial activity against Clostridium difficile 651; assay type: functional
[4] = biological target: T1, Penicillin-binding protein 2b (Staphylococcus aureus) (UniProt Q9XDB3); assay: Concentration inhibiting [14C]- Penicillin G binding to Staphylococcus aureus ATCC 29213 Penicillin binding protein 3, 85 kDa
T1 sequence (whole entry): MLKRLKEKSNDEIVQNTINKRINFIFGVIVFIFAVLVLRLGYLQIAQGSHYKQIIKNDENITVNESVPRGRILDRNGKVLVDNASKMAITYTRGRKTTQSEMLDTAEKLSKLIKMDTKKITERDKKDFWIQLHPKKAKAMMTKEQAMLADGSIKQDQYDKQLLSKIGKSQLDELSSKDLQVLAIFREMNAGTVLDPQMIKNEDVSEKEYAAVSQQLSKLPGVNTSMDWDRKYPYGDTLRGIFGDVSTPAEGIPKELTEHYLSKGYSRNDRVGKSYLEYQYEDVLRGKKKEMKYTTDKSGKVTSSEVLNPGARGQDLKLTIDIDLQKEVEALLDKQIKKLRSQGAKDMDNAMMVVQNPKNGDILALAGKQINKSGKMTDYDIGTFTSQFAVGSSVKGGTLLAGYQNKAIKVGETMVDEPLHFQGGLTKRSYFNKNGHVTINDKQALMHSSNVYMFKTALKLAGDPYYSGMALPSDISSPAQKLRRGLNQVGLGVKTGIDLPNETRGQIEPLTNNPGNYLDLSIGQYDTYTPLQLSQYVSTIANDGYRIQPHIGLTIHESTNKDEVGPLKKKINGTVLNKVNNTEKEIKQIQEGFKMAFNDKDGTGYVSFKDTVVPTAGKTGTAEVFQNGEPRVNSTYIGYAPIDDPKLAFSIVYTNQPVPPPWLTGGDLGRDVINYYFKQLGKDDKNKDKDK

[5] = biological target: T2, Penicillin-binding protein 1 (Staphylococcus aureus (strain COL)) (UniProt F4NA86); assay: Concentration inhibiting [14C]- Penicillin G binding to Staphylococcus aureus ATCC 29213 Penicillin binding protein 1, 87 kDa
T2 sequence (whole entry): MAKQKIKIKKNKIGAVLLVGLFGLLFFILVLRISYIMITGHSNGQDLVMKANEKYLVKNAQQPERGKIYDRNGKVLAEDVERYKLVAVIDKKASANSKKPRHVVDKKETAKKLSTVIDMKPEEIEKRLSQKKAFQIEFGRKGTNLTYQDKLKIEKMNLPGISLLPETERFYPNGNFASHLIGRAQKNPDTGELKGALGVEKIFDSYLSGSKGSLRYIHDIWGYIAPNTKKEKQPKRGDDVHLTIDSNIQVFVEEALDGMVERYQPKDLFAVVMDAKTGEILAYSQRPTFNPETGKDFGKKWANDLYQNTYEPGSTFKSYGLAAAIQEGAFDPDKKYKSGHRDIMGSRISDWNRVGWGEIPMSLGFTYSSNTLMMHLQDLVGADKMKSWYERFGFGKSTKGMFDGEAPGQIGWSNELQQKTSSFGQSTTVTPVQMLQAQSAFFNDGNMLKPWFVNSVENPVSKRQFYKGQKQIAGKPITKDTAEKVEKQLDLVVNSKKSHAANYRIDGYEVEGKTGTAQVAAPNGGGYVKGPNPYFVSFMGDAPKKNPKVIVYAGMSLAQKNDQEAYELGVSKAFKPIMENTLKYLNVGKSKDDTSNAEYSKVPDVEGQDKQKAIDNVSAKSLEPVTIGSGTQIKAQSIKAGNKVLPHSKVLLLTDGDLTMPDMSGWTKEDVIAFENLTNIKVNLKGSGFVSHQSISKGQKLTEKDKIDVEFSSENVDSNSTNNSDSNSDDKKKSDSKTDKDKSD

[6] = biological target: Penicillin-binding protein 4 (Staphylococcus aureus) (UniProt P72355); assay: Concentration inhibiting [14C]- Penicillin G binding to Staphylococcus aureus ATCC 29213 Penicillin binding protein 4 41 kDa
Escherichia coli [7] = assay: Effect on replication DNA biosynthesis in Escherichia coli H560 (permeabilised cells).; assay type: functional, organism-based
Procedure, shortened: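 Toluene-permeabilized E. coli H560 cells were used. Replicative DNA synthesis was measured as ATP-dependent [3H]thymidine incorporation into trichloroacetic acid-insoluble material. IC50 is the concentration giving 50% inhibition.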

Staphylococcus aureus [8] = assay: Minimum inhibitory concentration to the Penicillin G binding to Staphylococcus aureus ATCC 29213 PBPs
Pseudomonas aeruginosa = assay: In vitro antibacterial activity against Ps. aeruginosa 18SH (constitutive beta-lactamase producer); assay type: functional; procedure, shortened: as §1
[9] = biological target: T2, Penicillin-binding protein 1 (Staphylococcus aureus (strain COL)); assay: Concentration inhibiting [14C]- Penicillin G binding to Staphylococcus aureus ATCC 29213 Penicillin binding protein 1 87 kDa
[10] = biological target: T1, Penicillin-binding protein 2b (Staphylococcus aureus); assay: Concentration inhibiting [14C]- Penicillin G binding to Staphylococcus aureus ATCC 29213 Penicillin binding protein 3, 75 kDa
Escherichia coli [11] = assay: Minimum inhibitory concentration inhibiting [14C]- Penicillin G binding to Escherichia coli UB1005 PBPs
[12] = tested on: Penicillin-binding protein 3 FtsI (Escherichia coli K-12); assay: Concentration inhibiting [14C]- Penicillin G binding to Escherichia coli UB1005 PBP3 (penicillin binding protein) 60 kDa
Escherichia coli [13] = assay: Minimum inhibitory concentration inhibiting [14C]- Penicillin G binding to Escherichia coli UB1005 PBPs.
Hathewaya histolytica = assay: In vitro antibacterial activity against Clostridium histolyticum 503-86; assay type: functional
Bacteroides fragilis = assay: In vitro antibacterial activity against Bacteroides fragilis S2; assay type: functional
Procedure, shortened: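 Anaerobic MICs were determined in microtiter plates in Schaedler's broth supplemented with coenzyme I and hemin. Incubation was under an oxygen-free hydrogen-carbon dioxide atmosphere.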

Streptococcus pneumoniae = assay: In vitro antibacterial activity against Streptococcus pneumoniae 6301; assay type: functional
Procedure, shortened: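 Streptococcal MICs were determined by agar dilution on brain heart infusion agar supplemented with 20 units/mL bovine liver catalase. Final concentrations were 128 to 0.0156 μg/mL from 2-fold dilutions. Inocula were overnight broth cultures diluted 100-fold, applied by Steers replicator.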

Staphylococcus aureus [14] = assay: Minimum inhibitory concentration to the compound inhibiting [14C]- Penicillin G binding to Staphylococcus aureus ATCC 29213 Penicillin binding protein
Citrobacter freundii = assay: In vitro antibacterial activity against Citrobacter freundii BS-16 (constitutive beta-lactamase producer); assay type: functional; procedure, shortened: as §1
Enterobacter cloacae [15] = assay: In vitro antibacterial activity against Enterobacter cloacae P99 (constitutive beta-lactamase producer); assay type: functional
Klebsiella pneumoniae = assay: In vitro antibacterial activity against Klebsiella pneumoniae A; assay type: functional; procedure, shortened: as §1
Staphylococcus aureus [16] = assay: In vitro antibacterial activity against Staphylococcus aureus 753 (constitutive beta-lactamase producer); assay type: functional; procedure, shortened: as §1

## C[C@@H](O)[C@H]1C(=O)N2C(C(=O)[O-])=C(COC(=O)N3CCN(c4cc5c(cc4F)c(=O)c(C(=O)O)cn5C4CC4)CC3)S[C@H]12.[Na+]
Staphylococcus aureus [1]
  MIC: 0.25 µg/mL
Enterobacter cloacae [2]
  MIC: 0.0625 µg/mL
Escherichia coli [3]
  MIC: 0.06 µg/mL
Clostridioides difficile
  MIC: 4 µg/mL
[4]
  IC90: 2 µg/mL
[5]
  IC90: 2 µg/mL
[6]
  IC90: 2 µg/mL
Escherichia coli [7]
  IC50: 3 µg/mL

## C[C@@H](O)[C@H]1C(=O)N2C(C(=O)[O-])=C(COC(=O)c3cn(CCF)c4c(F)c(N5CCN(C)CC5)c(F)cc4c3=O)S[C@H]12.[Na+]
Staphylococcus aureus [8]
  MIC: 0.125 µg/mL
Enterobacter cloacae [2]
  MIC: 0.5 µg/mL
Escherichia coli [3]
  MIC: 0.25 µg/mL
Clostridioides difficile
  MIC: 0.5 µg/mL
Pseudomonas aeruginosa
  MIC: 4 µg/mL
[9]
  IC90: 0.5 µg/mL
[10]
  IC90: 0.5 µg/mL
Escherichia coli [11]
  MIC: 2 µg/mL
Escherichia coli [7]
  IC50: 4.7 µg/mL
[12]
  IC90: 30 µg/mL

## C[C@@H](O)[C@H]1C(=O)N2C(C(=O)[O-])=C(CO)S[C@H]12.[Na+]
Escherichia coli [13]
  MIC: 4 µg/mL
Hathewaya histolytica
  MIC: < 0.125 µg/mL
Bacteroides fragilis
  MIC: < 0.125 µg/mL
Streptococcus pneumoniae
  MIC: 0.125 µg/mL
Staphylococcus aureus [14]
  MIC: 0.25 µg/mL
Citrobacter freundii
  MIC: 4 µg/mL
Enterobacter cloacae [15]
  MIC: 8 µg/mL
[5]
  IC90: 30 µg/mL
Klebsiella pneumoniae
  MIC: 4 µg/mL
[10]
  IC90: 10 µg/mL
Staphylococcus aureus [16]
  MIC: 1 µg/mL
